{"source": "ChEMBL document CHEMBL4014339", "about": "“Discovery of 1,4-Benzodiazepine-2,5-dione (BZD) Derivatives as Dual Nucleotide Binding Oligomerization Domain Containing 1/2 (NOD1/NOD2) Antagonists Sensitizing Paclitaxel (PTX) To Suppress Lewis Lung Carcinoma (LLC) Growth in Vivo” (J Med Chem, 2017)", "key": {"[1]": {"target": "T1, Nucleotide-binding oligomerization domain-containing protein 1 (Homo sapiens) (UniProt Q9Y239)", "T1 sequence (whole entry)": "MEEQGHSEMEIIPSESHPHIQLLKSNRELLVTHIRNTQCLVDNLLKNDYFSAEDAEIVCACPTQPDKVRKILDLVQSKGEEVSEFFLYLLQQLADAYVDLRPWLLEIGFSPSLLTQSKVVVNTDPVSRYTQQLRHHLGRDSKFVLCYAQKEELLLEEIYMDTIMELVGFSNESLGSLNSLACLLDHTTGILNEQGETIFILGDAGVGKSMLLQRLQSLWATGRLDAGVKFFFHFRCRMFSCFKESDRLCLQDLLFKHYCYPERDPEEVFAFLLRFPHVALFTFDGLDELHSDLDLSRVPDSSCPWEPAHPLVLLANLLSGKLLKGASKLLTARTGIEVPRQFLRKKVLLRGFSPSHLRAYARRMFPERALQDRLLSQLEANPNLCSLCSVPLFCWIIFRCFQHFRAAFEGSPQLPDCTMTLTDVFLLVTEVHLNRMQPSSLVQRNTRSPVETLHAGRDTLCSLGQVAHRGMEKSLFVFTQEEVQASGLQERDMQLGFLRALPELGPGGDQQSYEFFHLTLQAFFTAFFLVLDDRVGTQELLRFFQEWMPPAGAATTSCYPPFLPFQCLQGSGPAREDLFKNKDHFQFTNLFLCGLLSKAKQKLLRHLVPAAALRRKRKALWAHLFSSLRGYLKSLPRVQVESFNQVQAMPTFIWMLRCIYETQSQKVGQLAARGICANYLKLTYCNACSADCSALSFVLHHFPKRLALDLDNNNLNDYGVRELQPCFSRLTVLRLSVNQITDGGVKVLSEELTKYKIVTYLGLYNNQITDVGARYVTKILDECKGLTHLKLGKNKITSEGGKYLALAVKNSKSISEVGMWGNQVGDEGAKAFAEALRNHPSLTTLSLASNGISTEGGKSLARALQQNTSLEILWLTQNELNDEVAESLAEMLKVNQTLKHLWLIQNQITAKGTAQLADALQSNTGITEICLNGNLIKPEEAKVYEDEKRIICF", "assay": "Antagonist activity at human NOD1 expressed in HEK-Blue cells assessed as inhibition of C12-iE-DAP-stimulated cell activation at 10 uM preincubated for 3 hrs followed by C12-iE-DAP addition measured after 20 hrs by SEAP reporter gene assay", "assay_type": "cell-based", "how_it_was_run": "(§1)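 HEK-Blue hNOD1 or hNOD2 cells preincubated with compound 3 h, then stimulated 20 h with C12-iE-DAP 50 ng/mL (NOD1) or MDP 100 ng/mL (NOD2); SEAP in supernatant quantified. Primary screen at 10 μM, hits repeated in triplicate; IC50 from dose-response, mean ± SD (n = 3), only for compounds reaching ≥50% inhibition at the screening concentration.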"}, "[2]": {"target": "T1, Nucleotide-binding oligomerization domain-containing protein 1 (Homo sapiens)", "assay": "Antagonist activity at human NOD1 expressed in HEK-blue cells assessed as inhibition of C12-iE-DAP-stimulated cell activation at 5 uM preincubated for 3 hrs followed by C12-iE-DAP addition measured after 20 hrs by SEAP reporter gene assay", "assay_type": "cell-based"}, "[3]": {"target": "T2, Nucleotide-binding oligomerization domain-containing protein 1 (Homo sapiens, UniProt Q9Y239)", "T2 sequence (Q9Y239 whole entry)": "T1 sequence (whole entry)", "assay": "Antagonist activity at human NOD1 expressed in HEK-blue cells assessed as inhibition of C12-iE-DAP-stimulated cell activation preincubated for 3 hrs followed by C12-iE-DAP addition measured after 20 hrs by SEAP reporter gene assay", "assay_type": "cell-based", "how_it_was_run": "as §1"}, "[4]": {"target": "Toll-like receptor 4 (Homo sapiens) (UniProt O00206)", "sequence (O00206 whole entry)": "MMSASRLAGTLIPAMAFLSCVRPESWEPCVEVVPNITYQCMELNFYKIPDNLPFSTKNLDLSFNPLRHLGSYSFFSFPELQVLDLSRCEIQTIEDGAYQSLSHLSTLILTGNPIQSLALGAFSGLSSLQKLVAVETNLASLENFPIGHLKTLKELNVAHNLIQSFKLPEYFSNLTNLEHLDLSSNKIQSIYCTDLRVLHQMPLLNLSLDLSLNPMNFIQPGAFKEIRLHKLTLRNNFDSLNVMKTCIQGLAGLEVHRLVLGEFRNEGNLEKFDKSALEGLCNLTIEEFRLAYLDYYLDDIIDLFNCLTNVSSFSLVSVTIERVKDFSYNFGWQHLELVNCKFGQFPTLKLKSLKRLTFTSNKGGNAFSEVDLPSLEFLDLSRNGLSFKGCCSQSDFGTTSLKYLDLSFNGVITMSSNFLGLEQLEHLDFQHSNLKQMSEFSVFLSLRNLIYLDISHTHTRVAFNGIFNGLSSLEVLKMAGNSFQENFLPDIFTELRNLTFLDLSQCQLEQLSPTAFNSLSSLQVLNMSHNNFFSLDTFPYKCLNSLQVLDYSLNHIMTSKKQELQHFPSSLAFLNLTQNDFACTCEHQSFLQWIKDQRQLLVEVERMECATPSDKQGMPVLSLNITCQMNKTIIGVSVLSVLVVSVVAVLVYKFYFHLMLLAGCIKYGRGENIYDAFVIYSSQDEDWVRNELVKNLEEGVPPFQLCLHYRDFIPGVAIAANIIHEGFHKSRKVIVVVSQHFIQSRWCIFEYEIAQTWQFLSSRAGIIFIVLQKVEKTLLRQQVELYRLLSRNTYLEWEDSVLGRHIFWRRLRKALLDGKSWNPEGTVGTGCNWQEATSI", "assay": "Inhibition of human TLR4 expressed in HEK-Blue cells assessed as reduction in LPS-EK-stimulated SEAP release preincubated for 3 hrs followed by LPS-EK addition measured after 20 hrs by spectrophotometric analysis", "assay_type": "cell-based"}, "[5]": {"target": "Tumor necrosis factor (Homo sapiens) (UniProt P01375)", "sequence (P01375 whole entry)": "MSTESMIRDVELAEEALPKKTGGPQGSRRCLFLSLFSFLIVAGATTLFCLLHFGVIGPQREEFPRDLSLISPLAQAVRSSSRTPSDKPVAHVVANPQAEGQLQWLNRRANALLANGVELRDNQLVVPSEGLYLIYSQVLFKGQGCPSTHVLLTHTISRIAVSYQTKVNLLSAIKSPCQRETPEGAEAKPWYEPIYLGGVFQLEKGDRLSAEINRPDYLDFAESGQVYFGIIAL", "assay": "Inhibition of recombinant human TNFalpha expressed in HEK-Blue cells assessed as reduction in SEAP release preincubated for 3 hrs measured after 20 hrs by spectrophotometric analysis", "assay_type": "cell-based"}, "[6]": {"target": "T3, Nucleotide-binding oligomerization domain-containing protein 2 (Homo sapiens, UniProt Q9HC29)", "T3 sequence (Q9HC29 whole entry, the tested form may be a part)": "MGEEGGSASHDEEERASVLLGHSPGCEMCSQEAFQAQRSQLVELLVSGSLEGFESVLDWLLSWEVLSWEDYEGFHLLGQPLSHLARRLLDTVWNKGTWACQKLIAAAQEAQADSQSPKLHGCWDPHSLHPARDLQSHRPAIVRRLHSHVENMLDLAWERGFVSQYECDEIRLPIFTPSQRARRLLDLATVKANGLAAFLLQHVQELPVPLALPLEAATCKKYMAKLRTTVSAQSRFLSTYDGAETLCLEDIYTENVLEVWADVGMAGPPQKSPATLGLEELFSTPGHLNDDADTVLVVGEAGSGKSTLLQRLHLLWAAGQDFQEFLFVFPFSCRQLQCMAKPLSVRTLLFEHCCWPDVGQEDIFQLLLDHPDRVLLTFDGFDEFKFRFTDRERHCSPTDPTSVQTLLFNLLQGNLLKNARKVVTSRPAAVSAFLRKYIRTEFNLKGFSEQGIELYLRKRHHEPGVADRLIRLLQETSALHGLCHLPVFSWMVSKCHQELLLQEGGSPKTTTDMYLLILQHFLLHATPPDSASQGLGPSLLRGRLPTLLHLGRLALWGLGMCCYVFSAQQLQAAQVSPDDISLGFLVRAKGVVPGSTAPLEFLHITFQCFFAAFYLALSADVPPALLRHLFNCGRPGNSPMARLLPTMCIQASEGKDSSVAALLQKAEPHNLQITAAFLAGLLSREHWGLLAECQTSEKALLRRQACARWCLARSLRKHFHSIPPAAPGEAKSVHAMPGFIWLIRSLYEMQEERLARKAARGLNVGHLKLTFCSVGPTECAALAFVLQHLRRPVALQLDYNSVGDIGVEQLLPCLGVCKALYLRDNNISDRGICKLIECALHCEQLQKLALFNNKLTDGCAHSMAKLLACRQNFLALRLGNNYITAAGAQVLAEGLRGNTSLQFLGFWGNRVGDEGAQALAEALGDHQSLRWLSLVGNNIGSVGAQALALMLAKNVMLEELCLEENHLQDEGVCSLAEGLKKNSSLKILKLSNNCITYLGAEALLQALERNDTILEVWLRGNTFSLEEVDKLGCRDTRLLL", "assay": "Inhibition of NOD2 in human PBMC-derived macrophages assessed as reduction in MDP-stimulated IL6 mRNA expression at 10 uM preincubated for 1 hr followed by MDP stimulation for 90 mins by RT-qPCR analysis", "how_it_was_run": "(§2)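 Human CD14+ monocytes from donor PBMC, differentiated 7 days with M-CSF 20 ng/mL to macrophages; 1.0 × 10^6 cells pretreated 1 h with compound (final 0.1% DMSO), then C12-iE-DAP 500 ng/mL or MDP 5 μg/mL for 90 min. IL-6/TNF-α mRNA by qRT-PCR, normalized to GAPDH; stimulated response set to 100%.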"}, "[7]": {"target": "T3, Nucleotide-binding oligomerization domain-containing protein 2", "assay": "Inhibition of NOD2 in human PBMC-derived macrophages assessed as reduction in MDP-stimulated TNFalpha mRNA expression at 10 uM preincubated for 1 hr followed by MDP stimulation for 90 mins by RT-qPCR analysis", "how_it_was_run": "as §2"}, "[8]": {"target": "T1, Nucleotide-binding oligomerization domain-containing protein 1 (Homo sapiens)", "assay": "Inhibition of NOD1 in human PBMC-derived macrophages assessed as reduction in C12-iE-DAP-stimulated IL6 mRNA expression preincubated for 1 hr followed by C12-iE-DAP stimulation for 90 mins by RT-qPCR analysis", "how_it_was_run": "as §2"}, "[9]": {"target": "T1, Nucleotide-binding oligomerization domain-containing protein 1 (Homo sapiens)", "assay": "Inhibition of human NOD1 expressed in HEK293 cells assessed as reduction in C12-iE-DAP-stimulated IL8 secretion preincubated with compound followed by C12-iE-DAP stimulation measured after 24 hrs by ELISA", "assay_type": "cell-based"}, "[10]": {"target": "T1, Nucleotide-binding oligomerization domain-containing protein 1 (Homo sapiens)", "assay": "Inhibition of NOD1 in human THP1 cells assessed as suppression of C12-iE-DAP-stimulated JNK phosphorylation at 1 to 10 uM preincubated for 1 hr followed by C12-iE-DAP stimulation after 45 mins by Western blot analysis", "assay_type": "cell-based", "how_it_was_run": "(§3)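 PMA (20 ng/mL, 48 h)-differentiated THP1 macrophages rested 24 h in PMA-free medium, serum-starved (0.1% FBS) overnight, pretreated 1 h with compound, stimulated 45 min with C12-iE-DAP 50 ng/mL. Lysates run on 8% SDS-PAGE, immunoblotted for phospho and total RIP2, p38, JNK, ERK and IκBα.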"}, "[11]": {"target": "T1, Nucleotide-binding oligomerization domain-containing protein 1 (Homo sapiens)", "assay": "Inhibition of NOD1 in human THP1 cells assessed as reduction of C12-iE-DAP-mediated decrease in IkBalpha levels at 1 to 10 uM preincubated for 1 hr followed by C12-iE-DAP addition measured after 45 mins by Western blot analysis", "assay_type": "cell-based", "how_it_was_run": "as §3"}, "[12]": {"target": "T1, Nucleotide-binding oligomerization domain-containing protein 1 (Homo sapiens)", "assay": "Inhibition of NOD1 in human PBMC-derived macrophages assessed as reduction in C12-iE-DAP-stimulated JNK phosphorylation at 1 to 10 uM preincubated for 1 hr followed by C12-iE-DAP stimulation for 45 mins by Western blot analysis"}, "[13]": {"target": "T3, Nucleotide-binding oligomerization domain-containing protein 2", "assay": "Inhibition of human NOD2 expressed in HEK293 cells assessed as suppression of MDP-stimulated p38 phosphorylation preincubated for 1 hr followed by MDP stimulation measured after 1 hr by Western blot analysis"}}, "note": "Calls of active or inactive are those of the source. No cut-off for these calls is given here."}
{"smiles": "CCCNC(=O)CC[C@H]1NC(=O)c2cc(Oc3cccc(N(C)C)c3)c(NC(=O)COCc3ccccc3)cc2NC1=O", "values": [{"measurement": "inhibition", "setting": "[1]", "value": 86.2, "unit": "%"}, {"measurement": "inhibition", "setting": "[2]", "value": 77.7, "unit": "%"}, {"measurement": "IC50", "setting": "[3]", "value": 2360, "unit": "nM"}, {"measurement": "inhibition", "setting": "[4]", "value": "inactive"}, {"measurement": "inhibition", "setting": "[5]", "value": "inactive"}, {"measurement": "inhibition", "setting": "[6]", "value": "Active"}, {"measurement": "inhibition", "setting": "[7]", "value": "Active"}, {"measurement": "inhibition", "setting": "[8]", "value": "Dose-dependent effect"}, {"measurement": "inhibition", "setting": "[9]", "value": "Dose-dependent effect"}, {"measurement": "inhibition", "setting": "[10]", "value": "Active"}, {"measurement": "inhibition", "setting": "[11]", "value": "Active"}, {"measurement": "inhibition", "setting": "[12]", "value": "Active"}, {"measurement": "inhibition", "setting": "[13]", "value": "Dose-dependent effect"}]}
